From ChEMBL document CHEMBL1125545, “4-Methyl-3-(arylsulfonyl)furoxans: a new class of potent inhibitors of platelet aggregation” (J Med Chem, 1992) come the findings set out here.

The species entered for the test is Homo sapiens. The test is described as follows: Inhibition of arachidonic acid (AA) induced human platelet aggregation. Type of test: functional. In short, it runs like this: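 Human PRP (pH 7.6; 200g, 15 min at room temperature) with platelet counts matched. Compound in DMSO-ethanol given 5 min before 1 mM arachidonic acid, with a solvent control. Aggregation followed by Born light-transmission aggregometry, IC50 derived from the aggregation traces. At least four repeats, each with platelets from a different donor.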

The term IC50 denotes the concentration needed to halve the response being measured. SODIUM NITROPRUSSIDE had an IC50 of 1000 nM.
